Measurements as given in PubChem BioAssay.
The source made the active and inactive calls.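 Rule for the calls, unless noted: active = current rise at least 3 SD above the untreated control mean in each of two repeat wells; inactive = the rest.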

Legend:
[1] = nonspecific flux increase, KCNQ1-free cells – parental CHO cells, counter-screen for KCNQ1 potentiator project (AID 493006;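 active = duplicate-averaged activation above buffer control mean plus 5 SD of those controls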); details: parental CHO-K1 cells, FluxOR thallium flux, at 10 µM; hits give high values
Outline: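 Benchmarks – buffer and R-L3 controls · Assay system – untransfected host CHO-K1 cells with FluxOR thallium dye · Measure – fluorescence change ratio scaled 0% buffer, 100% R-L3 · Technique – kinetic thallium-flux fluorescence · Timing – overnight 37 °C plating, 90 min RT dye, 20 min compound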

[2] = molecular target: Potassium voltage-gated channel subfamily KQT member 1 (Homo sapiens) (UniProt P51787); assay: enhancement of KCNQ1 channel thallium flux – FluxOR thallium flux, CHO cells, duplicates, confirmation (AID 493007;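 active = potentiation averaged over duplicate wells exceeding buffer-only control mean by more than 3 SD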;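 for outcome: cells depolarized by a potassium plus thallium sulfate stimulus after compound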); details: KCNQ1 cell line, FluxOR thallium flux fluorescence, at 10 µM; hits give high values, % of reference activator effect, buffer zero
Outline: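 Material: CHO cells stably expressing the KCNQ1 potassium channel / Times: dye 90 min then compound 20 min, both at room temperature / Detection: kinetic thallium influx fluorescence with FluxOR dye, 10 s baseline, 110 s post-stimulus / Benchmarks: buffer-only wells as 0% and R-L3 activator as 100% / Replicates: each compound tested in duplicate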

[3] = molecular target: Potassium voltage-gated channel subfamily KQT member 2 (Rattus norvegicus) (UniProt O88943); assay: KCNQ2 thallium flux enhancement – KCNQ2-CHO-K1 cells, selectivity assay for KCNQ1 potentiator project (AID 493009;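 active = mean duplicate potentiation above the buffer control mean plus 5 SD of buffer wells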;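 note: assay conditions were tuned for KCNQ1 rather than KCNQ2 modulators; signal is max minus min fluorescence divided by baseline after thallium stimulus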); details: FluxOR thallium flux fluorescence, at 10 µM; hits give high values, scaled: buffer 0, activator control 100
[4] = molecular target: Potassium voltage-gated channel subfamily KQT member 1 (Homo sapiens) (UniProt P51787); assay: KCNQ1 activators by electrophysiology – IonWorks patch clamp, KCNQ1-CHO cells, orthogonal assay for KCNQ1 potentiator project, confirmation (AID 493184); details: automated patch clamp current, at 10 µM; hits give high values;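 for current potentiation: percent change of the same well's current before compound addition so 0% = no change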
Outline: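 Probe or stimulus: depolarizing pulse to +40 mV from -90 mV; Material: CHO cells carrying KCNQ1; Compound: one dose, 10 µM final; Signal: automated voltage clamp, amphotericin B perforated patch; Read-out basis: percent current increase versus pre-compound level; Buffer or medium: pH 7.4 external bath; Replication: duplicates.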

[5] = molecular target: Potassium voltage-gated channel subfamily E member 1 (Homo sapiens) + Potassium voltage-gated channel subfamily KQT member 1 (Homo sapiens) (UniProt P15382+P51787); assay: KCNQ1-E1 channel activation – thallium flux, CHO-K1 KCNQ1/E1 cells, selectivity assay for KCNQ1 potentiator project, confirmation (AID 493186;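 active = mean duplicate activation above the buffer control mean plus 5 SD of those controls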); details: FluxOR thallium flux, at 10 µM; hits give high values
Outline: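 system = KCNQ1/E1-expressing stable CHO-K1 cell line | doses = single compound concentration per well | times = dye 90 min, compound 20 min, room temperature | measured by = FluxOR Tl+ flux fluorescence, kinetic read | evaluation = fluorescence rise relative to baseline, as percent of R-L3 response above buffer | controls = buffer and R-L3 | replicates = duplicate wells per compound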

Chain of Potassium voltage-gated channel subfamily E member 1 (Homo sapiens) + Potassium voltage-gated channel subfamily KQT member 1 (Homo sapiens) (P51787 whole entry, looked up): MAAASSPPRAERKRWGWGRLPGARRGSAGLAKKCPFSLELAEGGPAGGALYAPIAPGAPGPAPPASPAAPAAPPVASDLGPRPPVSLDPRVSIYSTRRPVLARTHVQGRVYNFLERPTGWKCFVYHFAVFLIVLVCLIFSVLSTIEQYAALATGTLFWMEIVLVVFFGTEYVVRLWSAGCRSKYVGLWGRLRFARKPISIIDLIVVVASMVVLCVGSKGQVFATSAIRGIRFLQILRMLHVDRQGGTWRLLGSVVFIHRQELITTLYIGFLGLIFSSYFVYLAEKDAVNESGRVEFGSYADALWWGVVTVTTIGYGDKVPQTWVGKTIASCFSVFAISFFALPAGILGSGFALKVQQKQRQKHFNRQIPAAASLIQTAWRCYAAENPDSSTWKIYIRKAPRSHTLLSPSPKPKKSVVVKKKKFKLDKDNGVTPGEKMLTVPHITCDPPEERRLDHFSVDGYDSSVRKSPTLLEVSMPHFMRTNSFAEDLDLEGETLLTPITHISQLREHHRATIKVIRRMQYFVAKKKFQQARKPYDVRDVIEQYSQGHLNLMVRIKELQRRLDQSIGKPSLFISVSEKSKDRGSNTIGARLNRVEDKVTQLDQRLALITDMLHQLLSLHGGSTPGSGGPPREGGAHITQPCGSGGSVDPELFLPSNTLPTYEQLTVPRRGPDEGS
Chain of Potassium voltage-gated channel subfamily KQT member 1 (Homo sapiens) (P51787 whole entry, looked up): as above
Chain of Potassium voltage-gated channel subfamily KQT member 2 (Rattus norvegicus) (O88943 whole entry, looked up): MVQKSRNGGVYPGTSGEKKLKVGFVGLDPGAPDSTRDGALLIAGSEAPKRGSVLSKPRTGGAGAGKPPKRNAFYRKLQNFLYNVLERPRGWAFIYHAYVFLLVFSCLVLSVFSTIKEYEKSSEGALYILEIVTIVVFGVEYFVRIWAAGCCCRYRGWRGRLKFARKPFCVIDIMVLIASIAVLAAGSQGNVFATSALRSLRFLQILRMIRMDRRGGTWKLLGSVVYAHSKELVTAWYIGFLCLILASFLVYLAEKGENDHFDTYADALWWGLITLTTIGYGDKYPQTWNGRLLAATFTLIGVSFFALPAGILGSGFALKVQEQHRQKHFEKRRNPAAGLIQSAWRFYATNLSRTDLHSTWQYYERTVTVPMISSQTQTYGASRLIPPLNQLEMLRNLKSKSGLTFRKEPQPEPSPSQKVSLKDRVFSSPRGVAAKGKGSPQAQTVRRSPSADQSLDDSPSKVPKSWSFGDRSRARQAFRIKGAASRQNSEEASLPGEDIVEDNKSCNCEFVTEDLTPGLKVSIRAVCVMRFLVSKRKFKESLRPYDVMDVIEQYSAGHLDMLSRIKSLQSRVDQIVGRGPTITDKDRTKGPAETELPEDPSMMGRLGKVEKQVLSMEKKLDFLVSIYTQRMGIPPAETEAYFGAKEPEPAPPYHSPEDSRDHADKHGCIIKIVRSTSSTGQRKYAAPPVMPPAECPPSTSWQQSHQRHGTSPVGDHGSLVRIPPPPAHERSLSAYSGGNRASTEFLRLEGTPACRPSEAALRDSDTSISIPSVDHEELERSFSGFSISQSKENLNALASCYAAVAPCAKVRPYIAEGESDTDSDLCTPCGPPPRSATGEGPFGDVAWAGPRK

Compound | outcome [1] | outcome [2] | outcome [3] | outcome [4] | outcome [5] | potentiation [2] | current potentiation [4] | potentiation [3] | activation [5]
CCOC(=O)C1CCN(S(=O)(=O)c2ccc3c4c2CC(=O)N4CC(C)S3)CC1 (stereo not given) | inactive | inactive | inactive | inactive | inactive | – | – | – | –
CCC1=NN2C(=N)/C(=C/c3ccc(OS(=O)(=O)c4ccccc4)c(OC)c3)C(=O)N=C2S1 | inactive | inactive | inactive | inactive | inactive | – | – | – | –
O=C(Nc1nc2c(Br)cc(Br)cc2c(=O)s1)c1ccco1 | inactive | inactive | inactive | inactive | inactive | – | – | – | –
Cc1ccc(C(=O)CC(=O)c2ccc(C)cc2O)cc1 | inactive | inactive | inactive | inactive | inactive | – | – | – | –
OCCN(CCO)c1ccc(C(c2ccccc2Cl)c2ccc(N(CCO)CCO)cc2Cl)c(Cl)c1 | inactive | – | inactive | inactive | inactive | 34.5% (active) | – | – | –
CC(c1nccs1)N(C)C(=O)CCc1nnc(Cc2c[nH]c3ccccc23)o1 (stereo not given) | inactive | inactive | inactive | inactive | inactive | – | – | – | –
S=C(NN=C1CCCCCC1)Nc1ccc(Cl)cc1 | inactive | inactive | inactive | inactive | inactive | – | – | – | –
CNC(=O)CC1C(=O)N(c2ccc(Cl)cc2)C(=S)N1CCc1ccc(OC)c(OC)c1 (stereo not given) | inactive | inactive | inactive | inactive | inactive | – | – | – | –
CCC(C)NCC(=O)Nc1sc2c(c1C(N)=O)CCC2 (stereo not given) | inactive | inactive | inactive | inactive | inactive | – | – | – | –
Cc1cc(/C=N/n2cnnc2)c(C)n1-c1ccc(Cl)cc1Cl | inactive | inactive | inactive | – | inactive | – | 28.9% (active) | – | –
CC1CCc2c(sc(NC(=O)C(=O)NCc3ccco3)c2C#N)C1 (stereo not given) | inactive | inactive | inactive | inactive | inactive | – | – | – | –
CCOC(=O)CSC(=S)NC(=O)c1ccc(OC)cc1 | inactive | – | – | inactive | inactive | 18.5% (active) | – | 147% (active) | –
O=c1c2ccccc2[nH]c(=S)n1C1CCCCC1 | inactive | inactive | inactive | inactive | inactive | – | – | – | –
COC(=O)CSc1nc(NC(C)C)nc(N(C)C)n1 | inactive | inactive | inactive | inactive | inactive | – | – | – | –
CCc1ccc(NC(=S)NC2CC3CCCC(C2)N3Cc2cccs2)cc1 (stereo not given) | inactive | inactive | inactive | inactive | inactive | – | – | – | –
COc1cc(C(=O)CCN2CCC(c3ccccc3)C2)cc(OC)c1OC (stereo not given) | inactive | inactive | inactive | inactive | inactive | – | – | – | –
N/C(=N\OC(=O)c1cccc2ccccc12)c1ccc(Br)cc1 | inactive | inactive | inactive | inactive | inactive | – | – | – | –
FC(F)(F)c1cccc(CN2CCC(c3cc(-c4cccs4)n[nH]3)CC2)c1 | inactive | inactive | inactive | inactive | inactive | – | – | – | –
CC(c1ccccc1)c1nnc(N)s1 (stereo not given) | inactive | inactive | inactive | inactive | inactive | – | – | – | –
CC(Oc1ccc2ccccc2c1)C(=O)NNC(=S)NC(=O)c1ccco1 (stereo not given) | inactive | – | – | inactive | – | 93% (active) | – | 214% (active) | 15.3% (active)

Compound | outcome [1] | outcome [2] | outcome [3] | outcome [4] | outcome [5] | potentiation [2] | current potentiation [4] | potentiation [3] | activation [5]
Cc1onc(-c2ccccc2)c1C(=O)NC(=S)Nc1sc2c(c1C#N)CCCC2 | inactive | – | inactive | inactive | inactive | 31.5% (active) | – | – | –
O=c1cc2c(nn1Cc1c(Cl)cccc1Cl)-c1ccccc1CC2 | inactive | – | inactive | inactive | inactive | 24% (active) | – | – | –
CCCOC(=O)C1=C(C)NC2=C(C(=O)CCC2)C1c1ccc(N(C)C)cc1 (stereo not given) | inactive | inactive | inactive | inactive | inactive | – | – | – | –
CC1CN(C(=S)NC(=O)c2ccco2)CC(C)O1 (stereo not given) | inactive | inactive | inactive | inactive | inactive | – | – | – | –
CNCC/C=C1/c2ccccc2CSc2ccccc21 | inactive | inactive | inactive | inactive | inactive | – | – | – | –
CCOC(=O)c1c(N)sc(N)c1C(=O)OCC | inactive | inactive | – | inactive | inactive | – | – | 170% (active) | –
O=c1c2ccccc2oc2cc(NCCCN3CCOCC3)ccc12 | inactive | – | inactive | inactive | inactive | 29.5% (active) | – | – | –
Cc1ccccc1C(OCCN(C)C)C1CCCCC1 (stereo not given) | inactive | inactive | inactive | inactive | inactive | – | – | – | –
COc1ccc(C(=O)NC(=S)NNC(=O)c2ccc(C)cc2)cc1 | inactive | – | – | inactive | – | 142% (active) | – | 250% (active) | 62.3% (active)
O=S(=O)(Nc1cccnc1)c1ccc(Cl)cc1 | inactive | inactive | inactive | inactive | inactive | – | – | – | –
NC(=O)c1ccsc1NC(=O)COC(=O)Cc1ccsc1 | inactive | – | inactive | inactive | inactive | 182% (active) | – | – | –
CN(C(=O)c1ccc2c(c1)OCO2)C1CCCCC1 | inactive | inactive | inactive | inactive | inactive | – | – | – | –
Oc1ccc(Br)cc1C=Nc1ccc(Cl)cc1 | inactive | inactive | inactive | inactive | inactive | – | – | – | –
CCOC(=O)c1ccc(-n2c(CN3CCOCC3)nc3ccc([N+](=O)[O-])cc3c2=O)cc1 | inactive | inactive | inactive | inactive | inactive | – | – | – | –
CCSc1nnc(-c2ccncc2)n1Cc1ccccc1 | inactive | inactive | inactive | inactive | inactive | – | – | – | –
CCn1c(SCC(=O)c2cccs2)nnc1-c1cccs1 | inactive | inactive | inactive | inactive | inactive | – | – | – | –
CCCCCCOc1ccc(N2C(=O)CC(N3CCN(C(=O)c4ccco4)CC3)C2=O)cc1 (stereo not given) | inactive | – | inactive | inactive | inactive | 17.5% (active) | – | – | –
CC(=O)c1cccc(OCc2cc(C(=O)N(C)C(C)c3ccccn3)no2)c1 (stereo not given) | inactive | inactive | inactive | inactive | inactive | – | – | – | –
CCOC(=O)N1CCC(NC(=O)c2cc(C(=O)NCc3ccc(F)cc3)ccc2CO)CC1 | inactive | inactive | inactive | inactive | inactive | – | – | – | –
CCCCOC(=O)c1ccc(NC(=S)NC(=O)c2ccco2)cc1 | inactive | inactive | inactive | inactive | inactive | – | – | – | –

Compound | outcome [1] | outcome [2] | outcome [3] | outcome [4] | outcome [5] | potentiation [2] | current potentiation [4] | potentiation [3] | activation [5]
Cc1cc(-c2cccs2)c(C#N)c(=S)[nH]1 | inactive | inactive | inactive | inactive | inactive | – | – | – | –
CCOc1ccc(OCCCN(C)C)cc1 | inactive | inactive | inactive | inactive | inactive | – | – | – | –
Cc1ccc(O)c(NC(=S)NC(=O)COc2ccc(Br)cc2)c1 | inactive | inactive | inactive | inactive | inactive | – | – | – | –
Cc1nc2c3cc(F)ccc3n(CCN3CCCCC3)c2s1 | inactive | – | inactive | inactive | inactive | 35% (active) | – | – | –
CC1=NOC(=O)/C1=C\c1ccc(-c2ccc(Cl)cc2Cl)o1 | inactive | inactive | inactive | inactive | inactive | – | – | – | –
CCN(C(=O)c1cc2c(=O)[nH]c3ccc(C)cc3c2s1)c1ccccc1F | inactive | – | inactive | inactive | inactive | 25% (active) | – | – | –
Oc1c(N=NC(=S)Nc2ccccc2F)c2ccccc2n1Cc1ccc(Cl)cc1 | inactive | inactive | inactive | inactive | inactive | – | – | – | –
CC(NC(=O)c1ccccc1Cl)C1CC2CCC1C2 (stereo not given) | inactive | inactive | inactive | inactive | inactive | – | – | – | –
S=c1nc[nH]c2c1[nH]c1ccc(Cl)cc12 | inactive | inactive | inactive | inactive | inactive | – | – | – | –
S=C(Nc1ccccc1)Nc1nc2ccccc2n1CCOc1ccc(Cl)cc1 | inactive | inactive | inactive | inactive | inactive | – | – | – | –
COc1ccc(NC(=O)CN2CCN(C3c4ccccc4-c4ccccc43)CC2)cc1 | inactive | inactive | inactive | inactive | inactive | – | – | – | –
CC1CCCCN1CCCNC(=O)Cn1ncc2c([nH]c3ccccc32)c1=O (stereo not given) | inactive | inactive | inactive | inactive | inactive | – | – | – | –
Cc1cccc(C)c1OCc1cc(C(=O)N(C)Cc2cc(C3CC3)n[nH]2)no1 | inactive | inactive | inactive | inactive | inactive | – | – | – | –
Cc1[nH]c(=S)c(C#N)c(C)c1Cc1ccc(Cl)cc1Cl | inactive | inactive | inactive | inactive | inactive | – | – | – | –
Cc1ccc(OCCn2c(=S)[nH]c3ccccc32)c(C(C)C)c1 | inactive | – | inactive | inactive | inactive | 119% (active) | – | – | –
CCCCc1ccc(-c2csc(/C(C#N)=C/c3ccco3)n2)cc1 | inactive | – | inactive | inactive | inactive | 132% (active) | – | – | –
Cc1ccc(C(=O)OCC(=O)NCCC2=CCCCC2)s1 | inactive | inactive | inactive | inactive | inactive | – | – | – | –
COc1ccc(-c2cc(-c3ccccc3)c(C#N)c(=S)[nH]2)cc1 | inactive | inactive | inactive | inactive | inactive | – | – | – | –
Oc1oc(-c2ccccc2)nc1/C=N/c1nccs1 | inactive | – | inactive | inactive | inactive | 29.5% (active) | – | – | –
O=C(CN(CC1CCCO1)C(=O)CNS(=O)(=O)c1ccc(Cl)cc1)NC1CCCC1 (stereo not given) | inactive | inactive | inactive | inactive | inactive | – | – | – | –
